In ChEMBL document CHEMBL4513216, “Probing the Open Global Health Chemical Diversity Library for Multistage-Active Starting Points for Next-Generation Antimalarials” (ACS Infect Dis, 2020) one finds cytotoxicity data, which are given here for 95 compounds.

The nature of the series: Toxicity liver stage against HepG2, at 10uM. The class given is cell-based. Also noted: test concentration 10 uM, cell line HepG2-A16-CD81EGFP. To be noted: human, HepG2-A16-CD81EGFP cells; read-out: INHIBITION
The gist of the method: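 Uninfected HepG2-A16-CD81EGFP cells, 3 × 10^3 per well, 1536-well, plated on prespotted compound at 10 μM final, parasite-free screening media added to match infected plates; puromycin 10 μM positive, DMSO 0.5% negative; run in parallel with 48 h PbLuc assay at 37 °C, 5% CO2; viability by CellTiter-Glo luminescence, normalized to controls.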
On to `Cc1ccc(C(=O)Nc2ccccc2F)n1C`, for which the cytotoxicity at 10 µM is 0.339%. Turning to `CC(=O)NC[C@H]1C[C@@H]2CCN1C[C@@H]2c1cc(-c2cccs2)nn1C`, the cytotoxicity at 10 µM was -7.99%. On to `CC(=O)N1N=C(c2ccccc2)OC1C(=O)NCCc1ccc(C)cc1` (stereo not given), for which the cytotoxicity at 10 µM came out at 0.0915%.

For the compound `CC(=O)N1N=C(c2ccccc2)OC1C(=O)NCCc1ccc(Cl)cc1` (stereo not given), the cytotoxicity at 10 µM came out at 3.68%. As for `O=C(c1cc(=O)c(OCc2ccccc2F)co1)N1CCCC1`, the figure is -0.321%; as for `O=C(c1ccccn1)N1CC(S(=O)(=O)c2ccc(Cl)cc2)C1`, -12%; as for `Cc1ccc(S(=O)(=O)Nc2cnn(C3CCOCC3)c2)cc1C`, 13.5%. Take `O=C(NC1CC1)N1CCCC2(CCNC2=O)C1` (stereo not given): the cytotoxicity at 10 µM is 3%.

On to `Cn1ccc(C(=O)N2CCCCC23CC(=O)N(Cc2ccccc2)C3)n1` (stereo not given), for which the cytotoxicity at 10 µM stood at 3.64%. Consider `CC[C@@H]1N(Cc2cc(OC)cc(OC)c2)CCC[C@]12CCC(=O)N2C`, for which the cytotoxicity at 10 µM was 11.8%. For the compound `Cc1cnc(N2C[C@@H]3[C@@H](C(=O)NC(C)C)CCS(=O)(=O)[C@@H]3C2)nc1`, the cytotoxicity at 10 µM was -130%.

Take `O=C(C1CCSCC1)N1CCC2(CC1)COC(COCC1CC1)C2` (stereo not given): the cytotoxicity at 10 µM is 2.56%.

`Cc1nc(N2CCOCC2)nc2c1COCC21CCN(CC(C)C)C1` (stereo not given): the cytotoxicity at 10 µM is -128%. As for `CN(C)C(=O)c1n[nH]c2c1CCN(Cc1nccs1)C2`, the figure is -139%; as for `O=C(COC[C@@H]1CC[C@H]2[C@H](CCN2Cc2ccco2)O1)N1CCCC1`, -161%. Turning to `O=C1CC(c2ccc(C(=O)O)cc2)c2ncn(-c3ccccc3F)c2N1` (stereo not given), the cytotoxicity at 10 µM is -3.51%. Then `O=C(Cc1cccs1)N1C[C@@H]2COC[C@]2(COc2cccnc2)C1`, with -21.1%; and `CCCc1nnsc1C(=O)N1CCCC1(C)C(=O)N1CCOCC1` (stereo not given), with 12%; and `CC1CCc2nn(CCNC(=O)c3cccs3)c(=O)cc2C1` (stereo not given), with 17%. Take `Cn1cncc1CN1CCOC(Cc2ccccc2)C1` (stereo not given): the cytotoxicity at 10 µM was 9.43%. Then `CNc1ncc(CN(C)C2CCN(C(C)C)CC2)cn1`, with -3.14%; and `CN(C)Cc1cnn(-c2ccccc2C(=O)N(C)Cc2ccccc2)c1`, with -6.54%; and `COc1ccc(CN(C)[C@@H]2CN(C(=O)c3ccnn3C)C[C@H]2O)cc1`, with -13.5%. As for `Cc1ccc(C)c(C(O)Cn2cc(Cl)c(=O)[nH]c2=O)c1` (stereo not given), the figure is -6.81%; as for `COC(C)c1cccc(NCc2cccc(O)c2)c1` (stereo not given), -0.334%; as for `COc1ccccc1C(C)(C)NC(=O)c1cc(NC(C)=O)ccc1F`, -137%. Then `Cn1cccc1C(=O)COc1ccc(S(N)(=O)=O)cc1`, with 12.4%. As to `COc1cc(Br)c(CNc2ccn(CCC(N)=O)n2)cc1OC`, the cytotoxicity at 10 µM is -2.87%. Take `CCCNC1(c2ccc(Cl)cc2)CCOCC1`: the cytotoxicity at 10 µM was -0.0529%. As for `CN(CCCNC(=O)c1ccccc1OCC(N)=O)CC(F)(F)F`, the figure is -7.53%; as for `CC(C)(C)n1ncc2c(=O)[nH]c(N3CCN(CC(F)F)CC3)nc21`, -7.8%; as for `COc1ccc(C)cc1CC(=O)Nc1cc(C)n[nH]1`, 0.503%.

On to `O=C(CNC(=O)C1CCCC1)NCc1cnn(-c2ccc(F)cc2F)c1`, for which the cytotoxicity at 10 µM was 8.21%. With `NC(=O)C1CCN(CC(=O)NCCc2c(F)cccc2F)CC1`, the cytotoxicity at 10 µM is -7.14%.

In the case of `NC(=O)N1CCCN(CC(=O)NCCc2c(F)cccc2F)CC1`, the cytotoxicity at 10 µM was -5.15%. As for `O=C(NCC(F)(F)F)C1CCCN(Cc2ccno2)C1` (stereo not given), the cytotoxicity at 10 µM is -4.13%. Consider `CCc1cnc(CN(C)C(=O)NC2CCN(c3ccccc3)C2)s1` (stereo not given), for which the cytotoxicity at 10 µM was -2.12%. Take `NC(=O)COc1ccc(C(=O)NCCc2ccco2)cc1`: the cytotoxicity at 10 µM turned out to be 10.1%. Take `NC(=O)C1CCN(C(=O)CCCc2ccc(Cl)c(Cl)c2)CC1`: the cytotoxicity at 10 µM turned out to be 5.34%. Consider `CC(C)Cc1nnc(NCc2ccsc2)o1`, for which the cytotoxicity at 10 µM was -0.699%. As for `CC(C)(C)c1nccc(N2CCN(C3CCS(=O)(=O)C3)CC2)n1` (stereo not given), the cytotoxicity at 10 µM worked out at 1.05%.

Take `CS(=O)(=O)CCC(=O)NC1CC(c2ccccc2Cl)C1` (stereo not given): the cytotoxicity at 10 µM is -4.19%. Then `CN(CCOc1cccc(Cl)c1)Cc1nnc(C(C)(C)C)o1`, with 8.65%.

For `COc1cccc(N2CCC(CNC(=O)N(C)Cc3ccco3)C2)c1` (stereo not given), the cytotoxicity at 10 µM was -130%.

With `O=C1C(Sc2nc(=O)ccn2C2CC2)CCN1c1ccccc1` (stereo not given), the cytotoxicity at 10 µM was 1.27%. As for `COCCNC(=O)Cn1cc(NC(=O)c2ccc(C(C)(C)C)cc2)cn1`, the cytotoxicity at 10 µM was -9.94%. As for `O=C(Nc1ccc(-n2cncn2)c(F)c1)C1CCN(C(=O)C2CC2)CC1`, the cytotoxicity at 10 µM is -2.83%. Regarding `Cc1ccc(C(=O)NCCCC2(C3OCCO3)CCOCC2)cc1C`, the cytotoxicity at 10 µM came to 1.48%. `C[C@@H]1CN(C(=O)c2ccc(Br)cc2F)CC(C(N)=O)O1` (stereo not given in full): the cytotoxicity at 10 µM was -2.74%. Then `Cc1c(C(=O)NCC(C)(C)S(C)(=O)=O)cccc1-c1ccccn1`, with 2.07%.

On to `CCOc1ccnc(N2CCN(C(=O)CCc3cnn(C)c3)CC2)n1`, for which the cytotoxicity at 10 µM was found to be 7.58%. Regarding `Cc1csc(CNC(=O)Nc2ccc3c(c2)OCO3)n1`, the cytotoxicity at 10 µM is -15.7%. For `NC(=O)CN(C(=O)c1cccc(C(F)(F)F)c1)C1CCCC1`, the cytotoxicity at 10 µM was -0.296%. With `COc1ccc(OC)c(CN(C)c2ncc(S(N)(=O)=O)s2)c1`, the cytotoxicity at 10 µM worked out at 5.8%.

Consider `O=C(Nc1nccs1)N1CCCC(N2CCNC2=O)C1` (stereo not given), for which the cytotoxicity at 10 µM was -20.7%. Then `CC(C)c1cc(C(=O)NCCn2nnc3ccccc32)no1`, with -1.95%; and `CCOC(=O)c1n[nH]cc1CN1CCOC(Cc2ccccc2)C1` (stereo not given), with -5.35%.

For `NC(=O)CN1CCC(C(=O)NCCc2nc(-c3ccccc3)cs2)CC1`, the cytotoxicity at 10 µM is -7.85%.

With `CN(C)C(=O)CCN1CC(c2ccccc2)(c2ccccc2)CCC1=O`, the cytotoxicity at 10 µM stood at 0.284%. `O=C(Cc1ccc2c(c1)OCO2)N[C@@H]1CCNC[C@H]1O`: the cytotoxicity at 10 µM was found to be 0.635%. As for `O=C(O)CSc1nnc(-c2ccn[nH]2)n1-c1ccccc1Cl`, the figure is 0.276%; as for `CCCn1cnnc1CNC(=O)CC1C(=O)NCCN1CC(C)(C)C` (stereo not given), -0.798%. As to `CCCS(=O)(=O)c1ncc(CN2CCC(C)CC2)n1CC1CCCO1` (stereo not given), the cytotoxicity at 10 µM is -5.12%. With `O=C(Nc1cccc2ccccc12)N1CCC(N2CCSCC2)CC1`, the cytotoxicity at 10 µM is -1.86%. Take `Cc1c[nH]c(CN(C)C(=O)C(C)(C)NC(=O)c2cccs2)n1`: the cytotoxicity at 10 µM is 3.08%. As for `CCc1cc(C(=O)N2CCC3(CCCN(CC4CC4)C3=O)C2)cs1` (stereo not given), the figure is -164%; as for `COCCN1CCCC2(CCN(c3nccnc3N(C)C)C2)C1=O` (stereo not given), -0.525%. As to `O=C(NCc1nc[nH]n1)c1cc(COc2cccc(C(F)(F)F)c2)[nH]n1`, the cytotoxicity at 10 µM was -3.26%.

Take `O=C(NCCc1csc(-c2ncccn2)n1)c1cnn2c1CCCC2`: the cytotoxicity at 10 µM was -3.88%. In the case of `CCc1ccc2nc(C)cc(C(=O)NC3CCC(=O)N(C)C3)c2c1` (stereo not given), the cytotoxicity at 10 µM is -5.85%. Then `c1coc(-c2nc3c(c(N4CCCN5CCC[C@H]5C4)n2)CCNCC3)c1`, with -9.88%; and `COc1cccc2c1OCC(CNC(=O)CSc1ccccn1)C2` (stereo not given), with -135%; and `CN1CCc2[nH]cnc2C12CCN(C(=O)c1noc3c1CCCC3)CC2`, with 8.71%. Regarding `NC(=O)c1cc(C2CCCN(C(=O)CCc3ccncc3)C2)n[nH]1` (stereo not given), the cytotoxicity at 10 µM is -8.99%. With `Cc1ccc(CC(=O)N2CCN(CC(C)O)CC2)cn1` (stereo not given), the cytotoxicity at 10 µM is -2.37%. As to `Cc1ccccc1C1CCCN1Cc1nc2c(cnn2C)c(=O)[nH]1` (stereo not given), the cytotoxicity at 10 µM is -12%. With `c1cncc(-c2noc(CN3CCCC(Cn4cncn4)C3)n2)c1` (stereo not given), the cytotoxicity at 10 µM is -2.18%. Turning to `Cn1c(NCC(O)c2ccc(F)c(F)c2)c(C#N)c(=O)n(C)c1=O` (stereo not given), the cytotoxicity at 10 µM was -19.9%. Then `CNC(=O)CN1CCC(NC(=O)Cc2ccc3c(c2)OCCO3)CC1`, with -18.3%; and `Cc1cc(C)n(CC2CCCN2C(=O)c2ccc3nncn3c2)n1` (stereo not given), with 2.01%. Then `Cc1cccc(C)c1OCC(=O)N1CCOCC1c1ncon1` (stereo not given), with -17%. As to `CC(c1nc(C2CC2)no1)N1CCN(Cc2nnc(C3CC3)o2)CC1` (stereo not given), the cytotoxicity at 10 µM was 7.7%. Take `CC(C)C(=O)NCc1ccc(N(C)C)cc1`: the cytotoxicity at 10 µM was -18.1%. As for `CC(C)c1nc(CN2CCN(Cc3ccccn3)CC2)cs1`, the figure is -4.41%. Take `CNS(=O)(=O)c1cccc(CNC(=O)NCC2CCOC2)c1` (stereo not given): the cytotoxicity at 10 µM is -9.97%. Consider `CCCc1cc(C(=O)NCCn2nc3ccccn3c2=O)[nH]n1`, for which the cytotoxicity at 10 µM was -3.56%.

Consider `CCOc1cccc(NS(=O)(=O)c2cc(C(=O)O)cs2)c1`, for which the cytotoxicity at 10 µM was -4.41%. As to `CC(C)N(C)[C@@H]1CCN(c2ncccn2)[C@H]1Cc1ccncc1`, the cytotoxicity at 10 µM was -3.42%.

On to `COc1cc(CNCC(O)c2ccccc2)cc2c1OCO2` (stereo not given), for which the cytotoxicity at 10 µM was -13%. As to `O=C1[C@H]2CN(Cc3ccccc3)C[C@H]2CN1CCN1CCCC1`, the cytotoxicity at 10 µM was -3.84%. Turning to `CS(=O)(=O)NC[C@@H]1OC[C@H]2CN(Cc3ccccc3)CC[C@H]21`, the cytotoxicity at 10 µM stood at 4.82%.

`O=c1c(=CS(=O)(=O)Nc2ccc(Cl)cc2)[nH]c(=O)n2cccc12`: the cytotoxicity at 10 µM is -7.67%. Then `Cc1ccc(NS(=O)(=O)C=c2[nH]c(=O)n3cccc3c2=O)cc1`, with -10.7%.

Consider `CC(=O)c1ccc(C(=O)N2C[C@H]3CC[C@@H](C2)N(Cc2ccccc2)C3)s1`, for which the cytotoxicity at 10 µM was -13.3%.

Regarding `Cc1cnc(C(=O)N2C[C@@H]3CC[C@H]2CN(c2cnccn2)C3)cn1`, the cytotoxicity at 10 µM was found to be 10.1%.
